# Source: ChEMBL document CHEMBL1123769, “Renin inhibitors. Design of angiotensinogen transition-state analogues containing novel. (2R,3R,4R,5S)-5-amino-3,4-dihydroxy-2-isopropyl-7-methyloctanoic acid” (J Med Chem, 1987)
# Where a SMILES comes first, the peptide text is derived from it. [ ]: non-standard residue; d: D form. The star is where a group is joined. 1Nal = N[C@@H](Cc1cccc2ccccc12)C(=O)O; Leu(ol) = CC(C)C[C@H](N)CO; Cbz = O=C(OCc1ccccc1)*
# Columns and labels:
# Renin = target: T1, Renin (Homo sapiens, UniProt P00797); test: Tested for the inhibition of human plasma renin
# T1 sequence (P00797 whole entry): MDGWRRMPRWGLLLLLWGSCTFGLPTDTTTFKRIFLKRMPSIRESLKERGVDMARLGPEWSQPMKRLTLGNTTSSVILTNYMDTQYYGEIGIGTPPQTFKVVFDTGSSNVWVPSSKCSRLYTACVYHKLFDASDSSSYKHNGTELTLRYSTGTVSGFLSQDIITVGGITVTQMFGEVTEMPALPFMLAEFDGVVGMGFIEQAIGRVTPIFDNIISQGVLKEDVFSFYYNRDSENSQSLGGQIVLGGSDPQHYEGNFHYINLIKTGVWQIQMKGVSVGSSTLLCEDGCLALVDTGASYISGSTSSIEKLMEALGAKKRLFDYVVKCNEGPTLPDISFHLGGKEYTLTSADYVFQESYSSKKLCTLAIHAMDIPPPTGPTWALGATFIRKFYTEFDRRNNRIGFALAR
# How it was run: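 Lyophilized human plasma with 0.1% EDTA, incubated with phenylmethanesulfonyl fluoride, maleate buffer (pH 6.0) and inhibitor in 1% Tween 80/water vehicle, 90 min at 37 °C. Angiotensin I generated was measured by radioimmunoassay kit. Percent inhibition came from inhibitor versus control plasma renin activity. IC50 was estimated graphically from 3–4 inhibitor concentrations plotted on a semilog scale.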
# Renin (Homo sapiens) = target: T2, Renin (Homo sapiens) (UniProt P00797); test: Tested for the inhibition of human plasma renin at 10e-4 M concentration
# T2 sequence (whole entry): T1 sequence (P00797 whole entry)
Structure (SMILES),IC50 (Renin),inhibition (Renin (Homo sapiens))
CC(C)C[C@@H](C=O)NC(=O)[C@H](Cc1c[nH]cn1)NC(=O)[C@H](Cc1ccccc1)NC(=O)OCc1ccccc1 (Cbz-Phe-His-Leu-aldehyde),750 nM,
CC(C)C[C@@H](C=O)NC(=O)[C@H](Cc1c[nH]cn1)NC(=O)[C@H](Cc1cccc2ccccc12)NC(=O)OCc1ccccc1 (Cbz-[1Nal]-His-Leu-aldehyde),80 nM,
O=C(N[C@@H](Cc1cccc2ccccc12)C(=O)N[C@@H](Cc1c[nH]cn1)C(=O)N[C@@H](Cc1ccccc1)[C@@H](O)CO)OCc1ccccc1,1000 nM,
CC[C@H](C)[C@H](NC(=O)[C@@H](C[C@H](O)[C@H](CC(C)C)NC(=O)[C@H](Cc1c[nH]cn1)NC(=O)[C@H](Cc1ccccc1)NC(=O)OC(C)(C)C)C(C)C)C(=O)NCc1ccccn1,220 nM,
CC(C)C[C@@H](CO)NC(=O)[C@H](Cc1c[nH]cn1)NC(=O)[C@H](Cc1ccccc1)NC(=O)OCc1ccccc1 (HELM PEPTIDE1{[O=C(OCc1ccccc1)[*:2]].F.H.[CC(C)C[C@@H](CO)N[*:1]]}$$$$V2.0),,22%
CC(C)(C)OC(=O)N[C@@H](Cc1ccccc1)C(=O)N[C@@H](Cc1c[nH]cn1)C(=O)N[C@@H](Cc1ccccc1)[C@@H](O)CO,2600 nM,
CC(C)C[C@@H](CO)NC(=O)[C@H](Cc1c[nH]cn1)NC(=O)[C@H](Cc1cccc2ccccc12)NC(=O)OCc1ccccc1 (Cbz-[1Nal]-His-[Leu(ol)]),3600 nM,
CC[C@H](C)CNC(=O)[C@H](C(C)C)[C@@H](O)[C@H](O)[C@H](CC(C)C)NC(=O)[C@H](Cc1c[nH]cn1)NC(=O)[C@H](Cc1ccccc1)NC(=O)OC(C)(C)C,3400 nM,
CC[C@H](C)[C@H](NC(=O)[C@H](C(C)C)[C@@H](O)[C@H](O)[C@H](CC(C)C)NC(=O)[C@H](Cc1c[nH]cn1)NC(=O)[C@H](Cc1ccccc1)NC(=O)OC(C)(C)C)C(=O)NCc1ccccn1,350 nM,
CC[C@H](C)[C@H](NC(=O)[C@@H](CC(=O)[C@H](CC(C)C)NC(=O)[C@H](Cc1c[nH]cn1)NC(=O)[C@H](Cc1ccccc1)NC(=O)OC(C)(C)C)C(C)C)C(=O)NCc1ccccn1,3100 nM,
